Assay results collected from several papers.
Compare with care: the assays were run in different laboratories.
RET: Proto-oncogene tyrosine-protein kinase receptor Ret (RET, Homo sapiens, UniProt P07949)
RET V804M: Proto-oncogene tyrosine-protein kinase receptor Ret (RET, Homo sapiens, UniProt P07949, V804M)

| Structure (SMILES) | target | observed | mode | method | tested at | endpoint | result |
| --- | --- | --- | --- | --- | --- | --- | --- |
| CCCOc1ccc(OC)c(F)c1C(=O)c1ccc(C(=O)N[C@@H]2CNC[C@H]2NC(=O)c2ccc3[nH]ncc3c2)cc1 | RET | enzyme activity | inhibitor | – | 10 µM | remaining activity | 1% |
| Cc1cccc(NC(=O)CNC(=O)c2ccccc2NS(=O)(=O)c2ccc3[nH]c(=O)[nH]c3c2)c1C | RET | enzyme activity | inhibitor | radiometric | 10 µM | remaining activity | 85.9% |
| CC1=C(C#N)C(c2ccc3c(c2)c(NC(=O)c2ccccc2C)nn3C)C(C#N)=C(C)N1 | Proto-oncogene tyrosine-protein kinase receptor Ret (RET, Homo sapiens, UniProt P07949, V804L) | cell-free assay | – | competition with immobilised ligand | 1 µM | remaining binding | 100% |
| CO[C@]1(C(=O)N[C@@H](C)c2ccc(-n3cc(F)cn3)nc2)CC[C@H](c2nc(C)cc(Nc3cc(C)[nH]n3)n2)CC1 | Proto-oncogene tyrosine-protein kinase receptor Ret (RET, Homo sapiens, UniProt P07949, L772A) | thermal stability | – | DSF | 10 µM | ΔTm | 11.7 °C |
| CC(=O)Nc1cccc2c1CCN(C(=O)CCNC(=O)c1ccsc1)C2 | RET | enzyme activity | inhibitor | radiometric | 10 µM | remaining activity | 90.8% |
| O=C1CCc2cc(Nc3cc(OC4CCOCC4)c([N+](=O)[O-])cc3Cl)ccc2N1 | RET V804M | cell-free assay | – | competition with immobilised ligand | 1 µM | remaining binding | 100% |
| COc1ccc(CN2C3CC2CN(c2ccc(-c4cc(OCC(C)(C)O)cn5ncc(C#N)c45)cn2)C3)cn1 | Proto-oncogene tyrosine-protein kinase receptor Ret (RET, Homo sapiens, UniProt P07949, K758M) | thermal stability | – | DSF | 10 µM | ΔTm | 11.9 °C |
| Nc1ncnc2occ(-c3ccc(NC(=O)Nc4cc(C(F)(F)F)ccc4F)cc3)c12 | RET | cell-free assay | – | – | 20 µM | remaining signal | 0% |
| Cc1cc(-n2nc(Cc3cc(F)cc(C(F)(F)F)c3)nc2C)ccc1C(N)=O | RET V804M | cell-free assay | – | competition with immobilised ligand | 1 µM | remaining binding | 100% |
| CC(=O)OCc1cnc(C)c2oc(=Nc3ccc(F)cc3)c(C(=O)Nc3ccc4c(c3)OCO4)cc12 | RET | enzyme activity | inhibitor | radiometric | 0.1 µM | remaining activity | 121% |
| CNC(=O)Nc1ccc2c(c1)CC[C@@]21OC(=O)N(CC(=O)N(Cc2ccc(F)cc2)[C@@H](C)C(F)(F)F)C1=O | RET | cell-free assay | – | competition with immobilised ligand | 1 µM | remaining binding | 90% |
| Cc1cc(NC(=O)c2cccc3cc(-c4cccc5[nH]nc(N)c45)ccc23)ccc1F | RET V804M | enzyme activity | inhibitor | – | 0.1 µM | activity vs control | 117% |
| COc1ccc(OC)c(NC(=O)Nc2cc(OC)c3nc(NC(=O)c4ccccc4)sc3c2)c1 | RET | enzyme activity | inhibitor | radiometric | 0.1 µM | remaining activity | 114% |
